Screening results: PubChem, several laboratories
NLRP3 yeast inh – NALP3 inflammasome inhibitors in reconstituted yeast, primary screen, luminescence, uHTS. Yeast reconstituted NLRP3/ASC/caspase-1, beta-gal luminescence, 24 h. inhibition, % at 10 µM. actives 0.39% (n = 330,000). AID 2825, 2010;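 active = inhibition of 50% or more; inactive = inhibition below 50%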
CSC inhib – cancer stem cell viability inhibitors, primary screen, luminescence | inhibition, % at 7.5 µM | cancer stem cell-like cells viability | actives 1.1% (n = 300,000) | AID 2717, 2010; in the data active = inhibition above about 75%; inconclusive = no clear call, values can overlap the other calls; tested in HMLE shEcad cells
T cruzi repl – inhibitors of intracellular T. cruzi growth, primary screen, luminescence, NIH3T3 host cells; actives 1.4% (n = 300,000); inhibition, % (concentration not given with the values); T. cruzi beta-gal in NIH3T3, 90 h;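 active = mean inhibition across valid replicates above about 55%, limit read from the data; inconclusive = mean below that limit but half or more replicates reach it; inactive = mean below it, under half of replicates reach it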;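 note: signal also drops with host cell toxicity which is not excluded here; higher percent means less beta-gal luminescence so fewer parasites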
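Material: NIH/3T3 host cells with β-galactosidase reporter T. cruzi; Input: 5,000 host fibroblasts per well; Medium: DMEM, 2% fetal bovine serum; Compound: 50 nL DMSO compound solution per well; Schedule: 3 h host attachment, then at least 90 h co-culture; Detection: luminescent β-galactosidase signal after 60 min lysis.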
Mdm2-MdmX inh – inhibitors of human Mdm2-MdmX association, primary screen, cell-based, luminescence, split luciferase, SaOS-2, uHTS; Protein Mdm4 (Homo sapiens) + E3 ubiquitin-protein ligase Mdm2 (Homo sapiens), …; SaOS-2 split-luciferase Mdm2/MdmX complementation; inhibition, % at 8 µM; actives 3% (n = 330,000);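 active = inhibition of at least 50% at 8 µM in the primary screen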
Target sequence (O15151 whole entry, looked up): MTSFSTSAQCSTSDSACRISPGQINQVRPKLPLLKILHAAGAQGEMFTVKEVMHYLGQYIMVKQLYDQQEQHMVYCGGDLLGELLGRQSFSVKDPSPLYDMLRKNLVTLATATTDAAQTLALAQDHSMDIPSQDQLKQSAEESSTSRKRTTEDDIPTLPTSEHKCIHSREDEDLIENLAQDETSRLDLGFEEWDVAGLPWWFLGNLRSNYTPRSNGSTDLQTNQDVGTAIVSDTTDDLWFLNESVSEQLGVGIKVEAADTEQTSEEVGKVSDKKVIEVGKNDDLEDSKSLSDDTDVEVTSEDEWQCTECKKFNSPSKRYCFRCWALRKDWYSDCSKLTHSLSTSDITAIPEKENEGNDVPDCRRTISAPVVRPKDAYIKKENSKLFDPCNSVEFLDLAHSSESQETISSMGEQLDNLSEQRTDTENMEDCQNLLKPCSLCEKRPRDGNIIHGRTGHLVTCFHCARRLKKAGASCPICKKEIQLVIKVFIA
Target sequence (Q00987 whole entry, looked up): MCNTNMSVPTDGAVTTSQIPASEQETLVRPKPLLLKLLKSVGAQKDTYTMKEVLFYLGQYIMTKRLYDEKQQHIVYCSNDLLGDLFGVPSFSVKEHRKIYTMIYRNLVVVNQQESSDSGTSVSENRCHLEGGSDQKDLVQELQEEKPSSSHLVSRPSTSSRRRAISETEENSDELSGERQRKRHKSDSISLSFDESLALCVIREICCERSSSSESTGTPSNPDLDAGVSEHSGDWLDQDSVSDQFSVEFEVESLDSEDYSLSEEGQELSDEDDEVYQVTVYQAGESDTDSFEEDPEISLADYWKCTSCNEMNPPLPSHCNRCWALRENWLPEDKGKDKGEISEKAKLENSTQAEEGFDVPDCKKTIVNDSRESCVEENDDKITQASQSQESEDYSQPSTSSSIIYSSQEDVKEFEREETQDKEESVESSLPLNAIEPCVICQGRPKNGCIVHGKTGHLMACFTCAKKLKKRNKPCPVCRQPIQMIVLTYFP
Beta apoptosis – inhibitors of cytokine-induced beta cell apoptosis, primary screen, luminescence; INS-1E cytokine-induced death, ATP luminescence, 48 h; percent of positive-control rescue, neutral wells zero; protection from apoptosis, % (concentration not given with the values); actives 0.8% (n = 300,000); AID 435005, 2010;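 active = Every replicate reaches about 75%, or at least half do and their mean reaches it too, limit read from the data; inconclusive = At least half of replicates reach the limit but their mean does not; inactive = Under half of replicates reach the limit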;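 note: higher means more ATP so stronger rescue from cytokine killing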
Calb FLC – C. albicans growth inhibition with fluconazole, primary screen, CaCi-2 strain, Alamar Blue fluorescence. C. albicans CaCi-2 + fluconazole, 48 h. growth inhibition, % (concentration not given with the values). actives 0.57% (n = 300,000). AID 1979, 2009;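 active = growth inhibition above about 58% in most replicates, limit read from the data, passing the limit was not always enough; inconclusive = exactly half the replicates above a set limit; inactive = most replicates below a set limit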;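 note: all wells also contain fluconazole at 8 µg/ml as a sub-toxic cotreatment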
Numbers stand for hits. A selection: hits, their analogues and other compounds. The true share with any hit is near 5.3%.

Results for CC1CC(C)(C)NCCNC(C)CC(C)(C)NCCN1 (configuration not stated) ?
NLRP3 yeast inh: inactive; CSC inhib: inactive; T cruzi repl: inactive; Mdm2-MdmX inh: inactive; Beta apoptosis: inactive; Calb FLC: inactive

How did COc1ccc(NC(C)=[N+](C)CCNS(=O)(=O)c2ccc(Cl)cc2)cc1Cl do in these assays?
NLRP3 yeast inh: inactive; CSC inhib: inactive; T cruzi repl: 58.2; Mdm2-MdmX inh: inactive; Beta apoptosis: inactive; Calb FLC: inactive

Results for CCCCC1(CO)C(=O)N(c2ccccc2)N(c2ccccc2)C1=O ?
NLRP3 yeast inh: inactive; CSC inhib: inactive; T cruzi repl: inactive; Mdm2-MdmX inh: inactive; Beta apoptosis: inactive; Calb FLC: inactive

Results for O=C(Nc1nonc1NC(=O)c1cccs1)c1cccs1 ?
NLRP3 yeast inh: inactive; CSC inhib: inactive; T cruzi repl: inactive; Mdm2-MdmX inh: inactive; Beta apoptosis: inactive; Calb FLC: 85

Results for CCN(CC(=O)Nc1ccc(NC(C)=O)cc1)C(=O)CCCOc1ccc(C(C)(C)C)cc1 ?
NLRP3 yeast inh: inactive; CSC inhib: inactive; T cruzi repl: inactive; Mdm2-MdmX inh: inactive; Beta apoptosis: 92.8; Calb FLC: inactive

How did COc1ccc(CN(C)c2ncnc3sccc23)c(OC)c1OC do in these assays?
NLRP3 yeast inh: inactive; CSC inhib: 77; T cruzi repl: inactive; Mdm2-MdmX inh: inactive; Beta apoptosis: inactive; Calb FLC: inactive

Results for CC(=O)N(CCCc1ccc(C(C)(C)C)cc1)CCCN(C)C ?
NLRP3 yeast inh: inactive; CSC inhib: inactive; T cruzi repl: 73; Mdm2-MdmX inh: inactive; Beta apoptosis: inactive; Calb FLC: inactive

How did Cc1ccc2c(c1)C1CN(C)CCC1N2C(=S)NC(=O)c1ccc(Br)cc1 (configuration not stated) do in these assays?
NLRP3 yeast inh: inactive; CSC inhib: inactive; T cruzi repl: 64; Mdm2-MdmX inh: inactive; Beta apoptosis: inactive; Calb FLC: inconclusive

How did Cc1ccc(S(=O)(=O)N2CCCCC2)cc1NC(=O)Nc1ccc(Cl)cc1Cl do in these assays?
NLRP3 yeast inh: inactive; CSC inhib: inactive; T cruzi repl: 55; Mdm2-MdmX inh: inactive; Beta apoptosis: inactive

How did C=CCn1c(SCc2nc3ccccc3c(=O)[nH]2)nc2ccccc2c1=O do in these assays?
NLRP3 yeast inh: inactive; CSC inhib: inactive; T cruzi repl: inactive; Mdm2-MdmX inh: inactive; Beta apoptosis: inactive; Calb FLC: inactive

What do the screens show for `COc1cc(SC)ccc1C(=O)OCC(=O)NC1CC1`?
NLRP3 yeast inh: inactive; T cruzi repl: inactive; Mdm2-MdmX inh: inactive; Calb FLC: 98.3

Results for O=C1CC(c2ccc(S(=O)(=O)NC3CC3)cc2)CN1 (configuration not stated) ?
NLRP3 yeast inh: inactive; CSC inhib: inactive; T cruzi repl: inactive; Mdm2-MdmX inh: inactive; Beta apoptosis: inactive; Calb FLC: inactive

How did CCOC(=O)c1sc(NC(=O)CSc2nc(C)cc(C)n2)c(C#N)c1C do in these assays?
NLRP3 yeast inh: inactive; CSC inhib: inactive; T cruzi repl: inactive; Mdm2-MdmX inh: inactive; Beta apoptosis: inactive; Calb FLC: inactive

How did O=C(C1CCCN(Cc2cccc(Cl)c2)C1)N1CCCCC1 (configuration not stated) do in these assays?
NLRP3 yeast inh: inactive; CSC inhib: inactive; T cruzi repl: 66; Mdm2-MdmX inh: inactive; Beta apoptosis: inactive; Calb FLC: inactive

What do the screens show for `O=C(NCCn1c(C(F)(F)F)nc2cc(C(F)(F)F)ccc21)[C@H]1CCCN1c1nc(CN2CCCCC2)cs1`?
NLRP3 yeast inh: inactive; CSC inhib: inactive; T cruzi repl: inactive; Mdm2-MdmX inh: inactive; Beta apoptosis: inactive; Calb FLC: inactive

How did COc1ccccc1/C=C/C(=O)NCC(=O)N/N=C/c1cccnc1 do in these assays?
NLRP3 yeast inh: inactive; CSC inhib: inactive; T cruzi repl: inactive; Mdm2-MdmX inh: inactive; Beta apoptosis: inactive; Calb FLC: inactive

Results for COC(=O)CCC(=O)N1CCOCCOCCOCC1 ?
NLRP3 yeast inh: inactive; T cruzi repl: inactive; Mdm2-MdmX inh: inactive; Beta apoptosis: inactive; Calb FLC: inactive

Results for COC(=O)c1ccc(COC(=O)CNC(=O)c2ccc(OC)cc2)cc1 ?
NLRP3 yeast inh: inactive; CSC inhib: inactive; Mdm2-MdmX inh: inactive; Beta apoptosis: inactive

Results for CCCNC(=O)COC(=O)c1ccc(Cl)c(S(=O)(=O)N2CCCC2)c1 ?
NLRP3 yeast inh: inactive; CSC inhib: inactive; T cruzi repl: inactive; Mdm2-MdmX inh: inactive; Beta apoptosis: inactive; Calb FLC: inactive

Results for O=C(c1ccc2c(c1)OCO2)C1CCCN(Cc2cccn2-c2cccnc2)C1 (configuration not stated) ?
NLRP3 yeast inh: inactive; CSC inhib: inactive; T cruzi repl: 57.9; Mdm2-MdmX inh: inactive; Beta apoptosis: inactive; Calb FLC: inactive

Results for CCOC(=O)c1nnc(-c2ccc(C)cc2)nc1Oc1ccc(Cl)cc1Cl ?
NLRP3 yeast inh: inactive; CSC inhib: inactive; T cruzi repl: inactive; Mdm2-MdmX inh: inactive; Beta apoptosis: inactive; Calb FLC: inactive

What do the screens show for `CCOC(=O)c1c(NC(=O)/C=C/C(=O)O)sc(C)c1-c1ccc(Cl)cc1`?
NLRP3 yeast inh: inactive; CSC inhib: 75.2; T cruzi repl: inactive; Mdm2-MdmX inh: inactive; Beta apoptosis: inactive; Calb FLC: inactive

What do the screens show for `Cc1cc2nc(CCN(Cc3cccnc3)C(=S)Nc3ccc(F)cc3)[nH]c2cc1C`?
NLRP3 yeast inh: inactive; T cruzi repl: 61; Mdm2-MdmX inh: inactive; Calb FLC: inactive

What do the screens show for `CCOC(=O)c1c(C)[nH]c(C(=O)N/N=C/c2ccc(OC)c(OC)c2)c1C`?
NLRP3 yeast inh: inactive; CSC inhib: inactive; T cruzi repl: inactive; Mdm2-MdmX inh: inactive; Beta apoptosis: inactive; Calb FLC: inactive

What do the screens show for `Cc1cccc(CN2CCCC(C(=O)N3CCc4ccccc4C3)C2)c1` (configuration not stated)?
NLRP3 yeast inh: inactive; CSC inhib: inactive; T cruzi repl: 55; Mdm2-MdmX inh: inactive; Beta apoptosis: inactive; Calb FLC: inactive

Results for O=C(O)C1CSC(c2ccc3c(c2)OCO3)N1 (configuration not stated) ?
NLRP3 yeast inh: inactive; T cruzi repl: inactive; Mdm2-MdmX inh: inactive; Beta apoptosis: inactive; Calb FLC: inactive

What do the screens show for `CC(C)[C@H](NC(=O)c1ccccc1F)C(=O)Nc1ccc2c(c1)OCO2`?
NLRP3 yeast inh: inactive; CSC inhib: inactive; Mdm2-MdmX inh: inactive; Beta apoptosis: inactive

What do the screens show for `CC1CCN(S(=O)(=O)c2ccc(NC(=O)CN3CCN(C)CC3)cc2)CC1`?
NLRP3 yeast inh: inactive; CSC inhib: inactive; T cruzi repl: 59; Mdm2-MdmX inh: inactive; Beta apoptosis: inactive; Calb FLC: inactive

Results for O=C(/C=C/c1c[nH]c2ccccc12)c1cccc2ccccc12 ?
NLRP3 yeast inh: inactive; CSC inhib: 87; T cruzi repl: inactive; Mdm2-MdmX inh: inactive; Beta apoptosis: inactive; Calb FLC: inactive
